Source: article PMC6923801 (Journal of medicinal chemistry, 2019)

Columns and labels:
human GPR68 = human GPR68 (Homo sapiens, UniProt Q15743); test: GloSensor cAMP assay, proton-mediated Gs-cAMP production at human GPR68; assay type: cell-based; details: for Δ: difference of Log(αβ/KB) from that of 1
How it was run: (§1)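 HEK293T cells were transiently transfected with receptor and GloSensor cAMP plasmids, overnight (16–20 h). Cells were plated on poly-L-Lys in DMEM + 1% dFBS for 6–24 h, then loaded with 3.5 mM luciferin (HBSS, 20 mM TAPS, pH 8.40) for 1 h at 37 °C. Drug was applied in Ca/Mg-free HBSS pH buffers (MES 5.60–6.70, HEPES 6.80–8.20, TAPS 8.30–8.60) with 10 μM Ro 20-1724. Luminescence was read at 20–30 min.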

GPR4 [1] = molecular target: T1, GPR4 (Homo sapiens, UniProt P46093); details: cited from earlier work
T1 sequence (P46093 whole entry): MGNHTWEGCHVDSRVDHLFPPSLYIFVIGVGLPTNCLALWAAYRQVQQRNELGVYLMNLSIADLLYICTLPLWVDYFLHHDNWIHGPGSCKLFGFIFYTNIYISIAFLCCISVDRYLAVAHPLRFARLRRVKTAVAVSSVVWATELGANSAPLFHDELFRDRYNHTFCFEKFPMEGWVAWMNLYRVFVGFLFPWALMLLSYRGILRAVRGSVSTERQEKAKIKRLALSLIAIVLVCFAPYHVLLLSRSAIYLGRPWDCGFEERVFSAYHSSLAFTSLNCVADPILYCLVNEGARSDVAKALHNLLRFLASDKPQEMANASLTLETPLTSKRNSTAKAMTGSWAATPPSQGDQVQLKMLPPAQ

mouse GPR68 = mouse GPR68 (Mus musculus, UniProt Q8BFQ3); test: GloSensor cAMP assay at mouse GPR68; assay type: cell-based
mouse GPR68, sequence (Q8BFQ3 whole entry): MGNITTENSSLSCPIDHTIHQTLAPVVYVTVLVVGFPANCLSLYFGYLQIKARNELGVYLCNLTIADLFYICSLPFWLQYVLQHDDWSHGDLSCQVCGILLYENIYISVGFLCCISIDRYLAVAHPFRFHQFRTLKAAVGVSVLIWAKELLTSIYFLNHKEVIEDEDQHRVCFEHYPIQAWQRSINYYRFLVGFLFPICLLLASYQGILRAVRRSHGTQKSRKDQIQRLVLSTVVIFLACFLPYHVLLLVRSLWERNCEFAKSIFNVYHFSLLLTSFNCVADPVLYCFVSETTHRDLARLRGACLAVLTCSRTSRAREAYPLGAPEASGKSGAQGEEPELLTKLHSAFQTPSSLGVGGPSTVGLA
How it was run: as §1

GPR65 [2] = molecular target: T2, GPR65 (Homo sapiens, UniProt Q8IYL9); details: cited from earlier work
T2 sequence (Q8IYL9 whole entry): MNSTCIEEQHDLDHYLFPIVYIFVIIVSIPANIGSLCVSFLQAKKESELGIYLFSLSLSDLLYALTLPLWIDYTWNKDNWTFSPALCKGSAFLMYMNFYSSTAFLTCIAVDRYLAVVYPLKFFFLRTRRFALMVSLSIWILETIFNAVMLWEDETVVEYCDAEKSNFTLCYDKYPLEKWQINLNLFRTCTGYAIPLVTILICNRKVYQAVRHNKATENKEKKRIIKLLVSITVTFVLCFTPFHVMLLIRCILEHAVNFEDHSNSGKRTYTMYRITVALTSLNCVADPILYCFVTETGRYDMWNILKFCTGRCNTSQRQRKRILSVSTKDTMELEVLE

[3] = tested on: 48 common GPCRs, ion channels, and transporters; test: Radioligand binding panel of 48 common drug targets
How it was run: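 Binding profiling was done by the NIMH PDSP. Targets were first tested at 10 μM in quadruplicate. pKi values were determined for targets with ≥50% inhibition, from at least three independent assays, each in triplicate.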

[4] = tested on: human GPCRome (318 GPCRs); test: PRESTO-Tango GPCRome off-target agonist screen; assay type: cell-based; details: 1 μM
How it was run: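 HTLA cells were plated in DMEM + 2% dFBS overnight, then transfected overnight with receptor Tango constructs (15 ng/well) by in-plate PEI. Test compound was added without medium change and left overnight. Bright-Glo luminescence was read after 20 min at room temperature and expressed as fold of basal, using quadruplicate basal and sample wells. Controls were D2 with 100 nM quinpirole and untransfected cells.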

GPR65 [5] = molecular target: T2, GPR65; test: GloSensor cAMP assay at GPR65; assay type: cell-based; details: proton concentration-response with increasing modulator
How it was run: as §1

5-HT2B receptors = 5-HT2B receptors (Homo sapiens, UniProt P41595); test: Calcium release functional assay at 5-HT2B receptors; assay type: cell-based
5-HT2B receptors, sequence (P41595 whole entry): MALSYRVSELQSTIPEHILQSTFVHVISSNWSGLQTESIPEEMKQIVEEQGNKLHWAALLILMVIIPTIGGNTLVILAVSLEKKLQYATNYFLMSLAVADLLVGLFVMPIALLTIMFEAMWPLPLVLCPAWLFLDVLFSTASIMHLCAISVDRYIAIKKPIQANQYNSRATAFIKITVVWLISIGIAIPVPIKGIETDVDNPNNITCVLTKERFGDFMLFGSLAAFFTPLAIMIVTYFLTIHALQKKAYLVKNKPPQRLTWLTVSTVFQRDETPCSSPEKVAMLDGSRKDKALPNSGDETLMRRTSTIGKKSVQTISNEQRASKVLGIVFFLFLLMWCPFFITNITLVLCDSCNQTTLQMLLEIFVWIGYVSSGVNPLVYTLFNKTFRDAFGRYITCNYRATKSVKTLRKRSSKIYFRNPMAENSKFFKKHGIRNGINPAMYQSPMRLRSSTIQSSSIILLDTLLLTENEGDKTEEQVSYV
How it was run: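 HEK293 cells stably expressing 5-HT2B were plated in DMEM with 1% dFBS overnight (16–20 h). They were loaded with Fluo-4 Direct dye for 1 h at 37 °C in HBSS with 20 mM HEPES and 2.5 mM probenecid, pH 7.40. Drug dilutions contained 1 mg/mL BSA and 0.1 mg/mL ascorbic acid. Fluorescence was read 1/s for 2 min, with 10 s baseline. Read-out was peak fold of basal within the first minute.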

GPR4 [6] = molecular target: T1, GPR4; test: GloSensor cAMP assay at GPR4; assay type: cell-based; details: proton concentration-response with increasing modulator
How it was run: as §1

MT1 receptor = MT1 receptor (Homo sapiens, UniProt P48039); test: Tango arrestin recruitment concentration response, MT1; assay type: cell-based
MT1 receptor, sequence (P48039 whole entry): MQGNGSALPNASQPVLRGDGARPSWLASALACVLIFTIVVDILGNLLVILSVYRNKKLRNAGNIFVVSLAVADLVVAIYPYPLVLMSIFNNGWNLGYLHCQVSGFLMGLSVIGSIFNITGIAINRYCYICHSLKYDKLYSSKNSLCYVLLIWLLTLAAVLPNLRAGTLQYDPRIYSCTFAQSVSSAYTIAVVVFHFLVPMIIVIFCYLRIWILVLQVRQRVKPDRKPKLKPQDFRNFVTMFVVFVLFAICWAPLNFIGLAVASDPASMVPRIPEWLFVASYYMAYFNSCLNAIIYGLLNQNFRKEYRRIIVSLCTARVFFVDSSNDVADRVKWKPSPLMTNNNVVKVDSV
How it was run: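 HTLA cells were transfected overnight with receptor DNA in DMEM + 10% FBS, then plated on poly-L-Lys in DMEM + 1% dFBS. Test compound was added 6 h later and incubated overnight (16–20 h). After removal of medium, Bright-Glo reagent was added and luminescence counted.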

[7] = Mouse pharmacokinetic study; assay type: in vivo; details: mice, single 25 mg/kg IP
How it was run: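 Nine male Swiss Albino mice received one intraperitoneal dose of 25 mg/kg. Vehicle was 5% N-methyl-2-pyrrolidone, 5% Solutol HS-15 and 90% normal saline. Plasma and brain were sampled at 0.5, 1.0 and 2.0 h. Concentrations are averages of three mice per time point ± SEM.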

human GPR68, sequence (Q15743 whole entry): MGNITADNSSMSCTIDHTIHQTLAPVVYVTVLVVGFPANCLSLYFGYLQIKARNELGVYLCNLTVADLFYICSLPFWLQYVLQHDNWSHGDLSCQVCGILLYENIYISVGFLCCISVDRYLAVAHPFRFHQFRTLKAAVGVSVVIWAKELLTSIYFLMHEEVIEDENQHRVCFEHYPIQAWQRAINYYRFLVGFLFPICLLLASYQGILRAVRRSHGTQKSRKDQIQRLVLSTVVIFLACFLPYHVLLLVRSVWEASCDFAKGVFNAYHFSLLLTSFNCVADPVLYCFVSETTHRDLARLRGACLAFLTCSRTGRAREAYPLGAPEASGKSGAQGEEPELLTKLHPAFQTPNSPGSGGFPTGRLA

Nc1nc(NCc2ccccc2)nc(-c2ccccc2CO)n1 [Compound 1]
Kb (human GPR68): 44.7 µM
Δ (human GPR68; human GPR68): 0.00
activity at GPR4 (GPR4 [1]): no activity
Kb (mouse GPR68): 74.1 µM
Δ (mouse GPR68; difference of Log(αβ/KB) at mouse GPR68 from the corresponding values at human GPR68): −0.34
activity at GPR65 (GPR65 [2]): no activity

CC(=O)c1cccc(-c2nc(N)nc(NCc3ccccc3)n2)c1 [Compound 21, 1-(3-(4-Amino-6-(benzylamino)-1,3,5-triazin-2-yl)phenyl)ethan-1-one]
Log (α) (human GPR68; affinity cooperativity, human GPR68, HEK293T, Gs-cAMP, mean ± SEM): Inactive
−Log (KB) (human GPR68; allosteric binding affinity from functional assay, human GPR68, mean ± SEM): Inactive
Log (αβ/KB) (human GPR68; allosteric index, human GPR68, mean ± SEM): Inactive
Δ (human GPR68; human GPR68): Inactive
Log (β) (human GPR68; efficacy cooperativity, human GPR68, HEK293T, Gs-cAMP, mean ± SEM): Inactive
PAM activity at GPR68 (human GPR68; inactive analogues): do not show PAM activity
binding affinity to common drug targets [3]: minimal binding affinities
off-target agonist activity at human GPCRome [4]: no off-target agonist activity

Nc1nc(NCc2ccc(Oc3ccccc3)cc2)nc(-c2c(F)cccc2CO)n1 [Compound 71, (2-(4-Amino-6-((4-phenoxybenzyl)amino)-1,3,5-triazin-2-yl)-3-fluorophenyl)methanol]
Kb (human GPR68): 1.41 µM
Δ (human GPR68; human GPR68): 1.52
fold increased allosteric activity (log(αβ/KB)) compared to 1 (human GPR68; human GPR68): 33 fold
PAM activity at GPR65 (GPR65 [5]): weak potentiation of proton activity at GPR65 only at high concentrations
Kb (mouse GPR68): 7.59 µM
off-target agonist activity at human GPCRome [4]: agonist activity only at the MT1 and MT2 receptors
agonist activity at 5-HT2B receptors (5-HT2B receptors): no agonist activity
PAM activity at GPR4 (GPR4 [6]): no PAM activity
agonist type at MT1 (MT1 receptor): weak full agonist
bioavailability [7]: bioavailable
blood-brain barrier penetration [7]: can readily cross the BBB
clinical signs [7]: no clinical signs observed
time high exposure levels in plasma and brain were maintained [7]: 2 h
